What all share (assay type): functional, cell-based
A short description of assay [1]: Cytotoxicity against KB-3-1 cells after 68 hrs by MTT assay. The conditions noted are these: Homo sapiens, KB 3-1, 68 h. The procedure, abridged: (§1)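 Human epidermoid carcinoma KB-3-1 (parental) and sublines: KB/MRP1 (MRP1 cDNA-transfected), KB-CV60 (kept in 1 μg/mL cepharanthine + 60 ng/mL vincristine), KB-C2 (kept in 2 μg/mL colchicine). DMEM with 10% bovine serum, 37 °C, 5% CO₂. Seeded at 4×10^4 (KB-3-1), 5×10^4 (KB/MRP1) or 7.5×10^4 cells/mL (KB-CV60, KB-C2). Compound dilution series for 68 h, then MTT 4 h. Formazan dissolved in DMSO, A570. IC50 from survival curves by the Bliss method.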

The subject of another assay is KB. Briefly: Cytotoxicity against KB cells expressing MRP1 after 68 hrs by MTT assay. The settings on record: Homo sapiens. The procedure, abridged:
as §1

Assay [2] is described as follows: Cytotoxicity against KB-CV60 cells expressing MRP1 after 68 hrs by MTT assay. The conditions noted are these: Homo sapiens, KB-CV60, 68 h. The procedure, abridged: as §1
Assay [3] in a line: Cytotoxicity against KB-C2 cells overexpressing P-gp after 68 hrs by MTT assay. The settings on record: Homo sapiens, KB-C2, 68 h. The procedure, abridged:
as §1

Another assay relates to KB 3-1. Briefly: Reversal of P-gp-mediated multidrug resistance to Cytotoxicity of colchicine against human KB-3-1 cells at 5 uM after 68 hrs by MTT assay. The settings on record: KB 3-1, 68 h. The essentials:
(§2)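 KB-3-1 seeded at 4×10^4 cells/mL, KB-C2 at 7.5×10^4 cells/mL (KB-C2 kept in 2 μg/mL colchicine). MTT added for 4 h, DMSO solubilization, A570. IC50 by the Bliss method. Fold-resistance = IC50 / colchicine IC50 in KB-3-1. Mean ± SD, three independent experiments in triplicate.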

A short description of assay [4]: Reversal of P-gp-mediated multidrug resistance to Cytotoxicity of colchicine against human KB-C2 cells at 5 uM after 68 hrs by MTT assay. The conditions noted are these: KB-C2, 68 h. The essentials:
as §2

Bounds are passed on as bounds.

Turning to `CC1(C)C(CC[C@@H]2[C@@]3(C)CC[C@@H](O)C(C)(C)O[C@@H]3CC[C@]2(C)O)C(C=O)=CCC2C1CC[C@@]2(C)O` (stereo partly drawn), the IC50 in assay [1] was over 50 µM; in the assay with KB, over 50 µM; in assay [2], over 50 µM; in assay [3], over 50 µM; in the assay on KB 3-1, 0.005 µM; in assay [4], 2.85 µM.

Take `CC1(C)O[C@@H]2CC[C@](C)(O)[C@H](CCC3C(C=O)=CCC4C(CC[C@@]4(C)O)C3(C)C)[C@@]2(C)CCC1=O` (stereo partly drawn): the IC50 in assay [1] was over 50 µM; with KB, over 50 µM; in assay [2], over 50 µM; in assay [3], over 50 µM; in the assay on KB 3-1, 0.0056 µM; in assay [4] it was 6.32 µM.

Take `CC1(C)O[C@@H]2CC[C@](C)(O)[C@H](CCC3C(CO)=CCC4C(CC[C@@]4(C)O)C3(C)C)[C@@]2(C)CCC1=O` (stereo partly drawn): the IC50 in assay [1] is over 50 µM; with KB, over 50 µM; in assay [2], over 50 µM; in assay [3] it was over 50 µM; in the assay with KB 3-1, 0.0063 µM; in assay [4], 6 µM.

Take `CC1(C)C(CC[C@@H]2[C@@]3(C)CC[C@@H](O)C(C)(C)O[C@@H]3CC[C@]2(C)O)C(CO)=CCC2C1CC[C@@]2(C)O` (stereo partly drawn) [28-HYDROXYSIPHOLENOL A]: the IC50 in assay [1] was over 50 µM; with KB it was over 50 µM; in assay [2], over 50 µM; in assay [3], over 50 µM; in the assay on KB 3-1, 0.0059 µM; in assay [4], 5.07 µM.

Take `CC1=CCC2C(CC[C@@]2(C)O)C(C)(C)C1CC[C@@H]1[C@@]2(C)CC[C@@H](O)C(C)(C)O[C@@H]2CC[C@]1(C)O` (stereo partly drawn) [SIPHOLENOL A]: the IC50 in assay [1] is over 50 µM; in the assay on KB it was over 50 µM; in assay [2], over 50 µM; in assay [3], over 50 µM; with KB 3-1 it was 0.005 µM; in assay [4] it was 0.21 µM.

Turning to `CC1(C)O[C@@H]2CC[C@](C)(O)[C@H](CC[C@@]34O[C@]3(C)[C@H](O)CC3C(CC[C@@]3(C)O)C4(C)C)[C@@]2(C)CC[C@H]1O` (stereo partly drawn) [SIPHOLENOL I], the half-inhibitory concentration (IC50) in assay [1] was over 50 µM; in the assay on KB, over 50 µM; in assay [2] it was over 50 µM; in assay [3], over 50 µM; in the assay on KB 3-1, 0.0086 µM; in assay [4], 2.87 µM.

For `CC1=CCC2C(CC[C@@]2(C)O)C(C)(C)C1CC[C@@H]1[C@@]2(C)CCC(=O)C(C)(C)O[C@@H]2CC[C@]1(C)O` (stereo partly drawn) [SIPHOLENONE A], the concentration for half-maximal inhibition (IC50) in assay [1] was over 50 µM; with KB it was over 50 µM; in assay [2] it was over 50 µM; in assay [3] it was over 50 µM; in the assay on KB 3-1 it was 0.0052 µM; in assay [4], 0.93 µM.

Turning to `CC1=C(CC[C@@H]2[C@@]3(C)CC[C@@H](O)C(C)(C)O[C@@H]3CC[C@]2(C)O)[C@](C)(C/C=C/C(C)(C)O)[C@H](O)CC1` [SIPHONELLINOL C], the concentration for half-maximal inhibition (IC50) was over 50 µM in assay [1]; over 50 µM in the assay with KB; over 50 µM in assay [2]; over 50 µM in assay [3]; 0.0078 µM in the assay with KB 3-1; 1.48 µM in assay [4].

Source of the values: ChEMBL document CHEMBL1143668, “Reversal of P-glycoprotein-mediated multidrug resistance by sipholane triterpenoids” (J Nat Prod, 2007).
